High-throughput results: PubChem, several laboratories
PG9 Ab binder: PG9 antibody binding by small molecule. TR-FRET gp120-PG9 antibody binding. inhibition, % at 6.7 µM. 360,000 compounds, 0.43% hits; in the data active means inhibition above about 8.5%
Rev-erbA mod: modulates human Rev-erb alpha binding to DNA. P20393. Rev-erbα–FITC-DNA binding, fluorescence polarization, 90 min. activity, % at 10 µM. 370,000 compounds, 0.79% hits;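 active means activity above about 14%, limit read from the data; passing the limit was not always enough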;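 further: 0% = DMSO wells with 35 nM protein and 100% = DMSO wells with 750 nM protein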
Target sequence (P20393 whole entry, looked up): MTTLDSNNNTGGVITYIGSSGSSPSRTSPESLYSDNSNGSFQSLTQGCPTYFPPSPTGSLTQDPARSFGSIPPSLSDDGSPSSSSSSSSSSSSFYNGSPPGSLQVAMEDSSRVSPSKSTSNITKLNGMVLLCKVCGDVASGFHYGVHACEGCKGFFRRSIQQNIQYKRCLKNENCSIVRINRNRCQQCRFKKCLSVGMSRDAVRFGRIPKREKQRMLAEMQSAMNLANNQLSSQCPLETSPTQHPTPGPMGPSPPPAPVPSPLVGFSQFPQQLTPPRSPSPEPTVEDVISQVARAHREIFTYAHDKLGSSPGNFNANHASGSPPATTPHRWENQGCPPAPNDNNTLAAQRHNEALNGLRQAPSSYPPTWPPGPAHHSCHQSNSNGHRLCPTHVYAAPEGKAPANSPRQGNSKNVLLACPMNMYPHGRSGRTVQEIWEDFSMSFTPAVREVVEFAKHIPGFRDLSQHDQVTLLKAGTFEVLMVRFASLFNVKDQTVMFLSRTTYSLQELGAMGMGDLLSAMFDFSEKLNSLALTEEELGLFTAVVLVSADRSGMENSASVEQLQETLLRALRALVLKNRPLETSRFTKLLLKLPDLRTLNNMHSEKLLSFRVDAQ
NR2E3 ag-1: activates human photoreceptor nuclear receptor NR2E3. Q9Y5X4. GST-NR2E3/biotin-RetCOR TR-FRET, 1536-well. inhibition of corepressor binding, % at 4.78 µM. 320,000 compounds, 0.12% hits. AID 2300;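 active means percent inhibition above the cutoff of mean plus 3 SD of all tested compounds, set per screening campaign, cut at about 20% in these data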;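 further: 0% = DMSO wells and 100% = biotin wells as full block of FRET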
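System: GST-tagged NR2E3 plus biotinylated RetCOR corepressor; Buffer or medium: pH 7.5 Tris-based buffer; Probe or stimulus: RetCOR corepressor, biotinylated, 7 nM; Doses: compound at 4.8 µM, single dose; Schedule: 5 h incubation at 4 °C; Technique: time-resolved FRET; Evaluation: percent inhibition of TR-FRET ratio; Replication: one well per compound, singlicate testing.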
NR2E3 ag-2: activates human NR2E3 receptor. AID 602229. inhibition of corepressor binding, % at 3.98 µM. 360,000 compounds, 0.35% hits. Q9Y5X4. CHO-S Gal4-NCOR/VP16-NR2E3 two-hybrid, luciferase;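 active means inhibition above the mean of all tested compounds plus 3 SD, cut at about 70% in these data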;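 further: 0% = DMSO with NR2E3 transfected cells and 100% = cells lacking NR2E3 construct; higher means lower luciferase signal from less NR2E3 corepressor binding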
Rev-erbA confirm: confirmation of modulators of human Rev-erb alpha DNA binding; shares compounds with Rev-erbA mod; Rev-erb alpha FITC-DNA binding, fluorescence polarization, 90 min; activation, % at 25 µM; 3,000 compounds, 61% hits; AID 1259319;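 active means activation at or above a set limit, or at least 3 SD above the negative control mean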;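 further: 0% = 35 nM protein with DMSO and 100% = 750 nM protein high control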
RORg DNA counter: affects RORgamma DNA binding in a Rev-erb alpha counter-screen. shares compounds with Rev-erbA mod. purified RORgamma protein-FITC-DNA binding, fluorescence polarization. IC50, µM. 910 compounds, 8% hits. AID 1259320;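 active means Compounds whose fitted half-maximal concentration for disrupting protein-DNA binding is below 10 micromolar; the record names Rev-erb in its text, so the target is in doubt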
* = called active by the depositor; / = not tested or not shown. In the library only some 1.5% were active in any assay of this set; here they are far more common.

SMILES	PG9 Ab binder	Rev-erbA mod	NR2E3 ag-1	NR2E3 ag-2	Rev-erbA confirm	others
CCOC(=O)c1c(-c2ccc(C)cc2)csc1NC(=S)NC(=O)c1ccccc1	-4	1	3	-20	/
CCCCNC(=O)C[C@H]1C[C@@]2(C(=O)OC)C(=C[C@H](C3CCCC3)O[C@@H]2C)N(Cc2ccco2)C1=O	/	4	/	/	/
Cc1ccc(-c2c(C#N)c(N)n(-c3ccccc3C)c(=O)c2C#N)cc1	-1	-4	/	-2	/
CCS(=O)(=O)N1CCC(C(=O)NCc2ccccn2)CC1	-1	0	1	-1	/
C=CCN1C=CC(=CC=C(C#N)C#N)C=C1	-10	32*	-11	-8	22*
COCCn1c(=NC(=O)c2nc3ccccc3s2)sc2cc(S(C)(=O)=O)ccc21	0	89*	-1	0	63*	RORg DNA counter=>40
COc1ccc(C(=O)CN2C(=O)NC3(CCCc4ccccc43)C2=O)c(OC)c1 (stereo not given)	2	23*	0	12	10
O=C(Nc1ccc(N2CCN(C(=O)c3ccco3)CC2)cc1)c1cccnc1Cl	-2	-1	4	-18	/
COc1ccc(-c2csc3nc(-c4ccc(C)cc4)oc(=O)c23)cc1OC	0	27*	2	-1	-4
CC(C)CNS(=O)(=O)/C=C/c1ccc(F)cc1CNC(=O)OC(C)(C)C	/	-2	/	/	/
c1ccc(CN2CCN(c3ncnc4sccc34)CC2)cc1	/	3	/	/	/
CCOc1ccc(NC(=O)c2ccc(OC)cc2)cc1	1	4	2	-48	/
CN(C)S(=O)(=O)c1ccc(C(=O)OCC(=O)c2csc(N3CCCCC3)n2)cc1	-1	24*	3	-25	11
COc1ccccc1Cc1c(-c2cccc(Cl)c2)nc2c(C)cc(Br)cn12	2	22*	/	-5	11*
COC(=O)[C@]1(C)CCC[C@@]2(C)C3CC[C@@]4(C)C[C@]3(CCC21)CC4=NO (stereo not given in full)	0	17*	4	-3	11
O=C(COC(=O)c1cc(=O)[nH]c2ccccc12)NCc1ccc(Cl)cc1	-3	1	4	-6	/
CCOC(=O)c1cc(-c2ccccc2)sc1NC(=O)CN1C(=O)NC(CC)(c2ccccc2)C1=O (stereo not given)	7	47*	4	-18	31*
Cc1cc(-c2nnc3sc(-c4ccc(Cl)cc4Cl)nn23)n[nH]1	6	45*	3	-18	40*	RORg DNA counter=>40
COc1ccc(OC)c(NC(=O)c2sc3nc(Cc4ccccc4)cc(C(F)(F)F)c3c2N)c1	-1	82*	1	-12	29*
CC1CCCCN1C(=O)CCS(=O)(=O)c1cccc2nonc12 (stereo not given)	0	2	-1	-7	/
O=C(NCC1CCN(C(=O)C(=O)c2cc3ccccc3o2)CC1)c1cc(C(F)(F)F)cc(C(F)(F)F)c1	0	4	/	/	/
Cc1cc2cc(C)c(NCCNC(=O)c3cccs3)nc2cc1C	-3	21*	-3	14	-7
CCOc1ccc(N=C(C)Nc2ccc(OCC)cc2)cc1	/	-3	/	/	/
O=C(c1cc(-c2ccccc2Cl)nc2ccc(Br)cc12)N1CCN(c2ccccn2)CC1	4	19*	6	-29	9
COc1c(O)cc2c(c1O)[C@H]1O[C@H](CO)[C@@H](O)[C@H](O)[C@@H]1OC2=O	/	-4	/	/	/
CCOC(=O)[C@]12CCCCC/C=C\1N(Cc1ccc(OC)cc1)C(=O)[C@H]2CC(=O)NCCC(C)C	/	-6	/	/	/
CCOC(=O)c1c(-c2ccccc2)csc1NC(=O)c1cccc(N2C(=O)CCC2=O)c1	1	26*	1	-12	9
Cc1ccc2c(c1)sc(=NC(=O)c1cccs1)n2C	0	43*	0	-76	10
ON=C1c2ccccc2-c2ccc(Br)cc21	0	5	/	-38	/
CCCCOC(=O)CSc1nc(N)c(C#N)c(-c2ccc(OC)cc2)c1C#N	-1	53*	0	-4	28*
